# Results as given in ChEMBL document CHEMBL1125880, “Structure-activity relationship of miltirone, an active central benzodiazepine receptor ligand isolated from Salvia miltiorrhiza Bunge (Danshen)” (J Med Chem, 1991).
# How the values were obtained:
# [1] = molecular target: GABA-A receptor; anion channel; assay: inhibition of [3H]flunitrazepam binding to GABA-A central Benzodiazepine receptor of bovine cerebral cortex membrane; assay type: tissue-based, Bos taurus
# Summary of the method: (§1)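 Calf cerebral cortical membranes incubated 45 min at 0 °C with [³H]flunitrazepam (1 nM) in 50 mM Tris-HCl pH 7.4, final volume 500 μL. Terminated by dilution with ice-cold buffer, rapid GF/B filtration and washes; filter radioactivity counted by liquid scintillation. Nonspecific binding defined with 10 μM diazepam. IC50 = concentration giving 50% inhibition of specific binding; mean ± SD of (n) determinations in duplicate. Unstable compounds tested immediately after preparation.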
# [2] = molecular target: GABA-A receptor; anion channel; assay: Potency related to miltirone (1) at the central benzodiazepine receptor was determined using [3H]flunitrazepam as radioligand; assay type: protein-complex assay; summary of the method: as §1
SMILES,IC50 [1] [µM],IC50 [2] [µM]
C=Cc1cccc2c1C(=O)C(=O)C(C(C)C)=C2,> 40,
CC1(C)CCCc2c1ccc1c2C(=O)C(=O)C=C1,,10
CCN(CC)C(=O)c1cccc2c1C(=O)C(=O)C(C(C)C)=C2,,> 30
CCc1cccc2c1C(=O)C(=O)C(C(C)C)=C2,,> 200
CC(C)C1=Cc2cccc(-c3ccccc3)c2C(=O)C1=O,20,
CC(C)C1=Cc2ccccc2C(=O)C1=O,,> 50
CC(C)C1=Cc2cccc(C(=O)O)c2C(=O)C1=O,,4.3
CC(C)C1=CC2=C(CCCC2)C(=O)C1=O,,> 140
Cc1cc2ccc3c(c2oc1=O)CCCC3,,> 40
CC1=Cc2ccc3c(c2C(=O)C1=O)CCCC3(C)C,,0.4
O=C1C=Cc2ccc3c(c2C1=O)CCCC3,20,

# The remaining lines, values ahead:
IC50 [1] [µM],IC50 [2] [µM],SMILES
,17,CC(C)C1=Cc2ccc3c(c2C(=O)C1=O)CC[C@@H](O)[C@]3(C)O
,2,CC(C)C1=Cc2ccc3c(c2C(=O)C1=O)CCCC3(C)O (stereo not drawn)
,9.1,CC(C)C1=Cc2ncc3c(c2C(=O)C1=O)CCCC3
,0.9,CC(C)C1=Cc2ccc3c(c2C(=O)C1=O)CCCC3
4.4,,CC1=CCCc2c1ccc1c2C(=O)C(=O)C(C(C)C)=C1
,0.05,CC(C)C1=Cc2cc3c4c(c2C(=O)C1=O)CCCC4CC3 (stereo not drawn)
,0.32,CC(C)C1=Cc2ccc3c(c2C(=O)C1=O)CCCC(=O)N3
,0.31,CC(C)C1=Cc2ccc3c(c2C(=O)C1=O)CCCCCC3
,15,CC(C)C1=Cc2ccc3c(c2C(=O)C1=O)CC[C@H](O)[C@]3(C)O
,0.56,CC(C)C1=Cc2ccc3c(c2C(=O)C1=O)CCCC3=O
,0.23,CC(C)C1=Cc2ccc3c(c2C(=O)C1=O)CCCCC3
,0.3,CC(C)C1=Cc2ccc3c(c2C(=O)C1=O)CCCC3(C)C [MILTIRONE]
